Compound activity from PubChem.
Rows were chosen to be rich in hits. Some 2.4% of all compounds tested hit in one or more screens of this group.
NadD block = inhibitors of Staphylococcus aureus NadD; purified NadD enzyme, colorimetric absorbance read-out; hit rate 0.78% among 360,000; inhibition, % at 20 µM; AID 602399; in the data active means inhibition above about 26%
SUMO1 PPI mod = alters human SUMO1 binding to SIM partners; P63165; SUMO1 binding to a labelled peptide, TR-FRET, 1 h; inhibition, % at 20 µM; hit rate 0.33% among 360,000; in the data active means inhibition above about 37%
Target sequence (P63165 whole entry, looked up): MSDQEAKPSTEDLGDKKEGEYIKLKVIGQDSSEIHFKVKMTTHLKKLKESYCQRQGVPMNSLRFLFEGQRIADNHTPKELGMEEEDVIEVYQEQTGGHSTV
DNMT1 block = inhibitors of human DNMT1; P26358; DNMT1 molecular beacon, Hinp1I cleavage, fluorescence; inhibition (reported as % activation of signal), % at 10 µM; hit rate 0.83% among 360,000; AID 588458; in the data active means inhibition above about 50%
STEP block = blocks human striatal-enriched tyrosine phosphatase; P54829; inhibition, % at 20 µM; recombinant STEP, OMFP fluorogenic substrate, fluorescence; hit rate 0.25% among 360,000;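 active means inhibition at 20 µM, scaled per plate between control wells, above about 37%, limit read from the data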
Target sequence (P54829 whole entry, looked up): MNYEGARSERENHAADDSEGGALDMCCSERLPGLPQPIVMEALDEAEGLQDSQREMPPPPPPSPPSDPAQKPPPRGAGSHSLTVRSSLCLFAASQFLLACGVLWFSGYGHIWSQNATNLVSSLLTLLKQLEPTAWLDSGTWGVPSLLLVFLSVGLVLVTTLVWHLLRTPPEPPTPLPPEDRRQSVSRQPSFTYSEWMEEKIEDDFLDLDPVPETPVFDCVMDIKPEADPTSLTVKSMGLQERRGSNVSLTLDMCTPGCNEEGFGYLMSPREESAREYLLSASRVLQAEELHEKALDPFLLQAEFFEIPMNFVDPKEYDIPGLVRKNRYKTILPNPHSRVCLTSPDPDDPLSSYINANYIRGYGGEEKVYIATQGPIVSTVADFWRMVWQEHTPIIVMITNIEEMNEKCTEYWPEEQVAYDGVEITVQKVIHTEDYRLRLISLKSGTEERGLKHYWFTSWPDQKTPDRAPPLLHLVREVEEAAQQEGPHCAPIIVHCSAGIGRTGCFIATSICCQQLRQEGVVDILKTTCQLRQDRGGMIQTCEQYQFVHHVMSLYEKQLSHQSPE
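Assay system: isolated STEP enzyme. Buffer or medium: pH 6.0 Bis-Tris with DTT and Tween 20. Also added: fluorogenic phosphatase substrate OMFP at 25 µM final. Dosing: 20 µM, 1% DMSO. Timing: 20 min reaction, room temperature, in the dark. Measured by: fluorescence intensity, excitation 480 nm, emission 540 nm. Evaluation: normalized % inhibition.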
Scp1 inh = Scp-1 (human) phosphatase inhibition. AID 493091. Recombinant Scp1, phosphopeptide, malachite green phosphate absorbance. hit rate 0.88% among 340,000. inhibition, % at 20 µM;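 active means inhibition above about 50% at 20 µM, limit read from the data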
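System: truncated SCP-1 phosphatase (76-261aa); medium: Tris acetate buffer pH 5.5 with MgCl2 and Tween-20; incubation: 45 min room-temperature reaction, 5 min colour, 30 min stabiliser; compound: single 20 µM dose, 1% DMSO; reagent: Phosphorylated 17-residue peptide substrate; read-out: % inhibition at 20 µM; technique: colorimetric free-phosphate detection, absorbance 630 nm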
LMPTP block = LMPTP (human) inhibition | P24666 | recombinant LMPTP-A, OMFP fluorogenic substrate, fluorescence intensity | inhibition, % at 20 µM | hit rate 0.22% among 360,000;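 active means compounds that cut the enzyme signal by at least half of the control window in the single-dose screen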
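Assay system: LMPTP-A, protein tyrosine phosphatase of low molecular weight / Medium: pH 6.0 Bis-Tris buffer with DTT and Triton X-100 / Schedule: 50 min enzyme reaction at room temperature, protected from light / Measured by: endpoint fluorescence intensity from OMFP dephosphorylation / Read-out basis: % inhibition relative to no-enzyme and uninhibited control wells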
NadD inh conf = confirmation of Staphylococcus aureus NadD inhibitors; shares compounds with NadD block; purified S. aureus NadD, colorimetric enzyme assay; inhibition, % at 20 µM; hit rate 13% among 2,000; AID 624309; in the data active means inhibition mostly above about 42%, no sharp cut-off; inactive means mostly below about 42%
Each line names hits and unclear results; the compound was inactive in the other large screens (follow-up assays come after a bar, where shown).

CCOc1ccc(CCN2C(=S)N([C@@H](Cc3ccc(O)cc3)CN3CCC[C@@H]3CN3C(=S)NC[C@@H]3CC(C)C)C[C@@H]2Cc2ccc(O)cc2)cc1	NadD block 48 (no result: Scp1 inh) | NadD inh conf inactive
CSc1ccc(NC(=O)C2(C)CCN2C(=O)C2(c3ccccc3)CC2)cc1 (stereo unspecified)	none (no result: Scp1 inh)
CC(C)(C)c1ccc(NC(=O)c2ccc3c(c2)S(=O)(=O)c2ccccc2C3=O)cc1	NadD block 28 | NadD inh conf inactive
NNC(=O)COc1ccc(-c2n[nH]c(C(F)(F)F)c2-c2ccc(Br)cc2)c(O)c1	none
Cc1sc2nc(C3CC3)nc(N3CCN(S(=O)(=O)c4ccc(F)cc4)CC3)c2c1C	NadD block 35 | NadD inh conf inactive
CCOc1ccc(Br)cc1S(=O)(=O)Nc1ccc(C(=O)OCC(=O)Nc2ccc(C#N)cc2)cc1	NadD block 34 | NadD inh conf inactive
Cc1cc(NC(=O)CSc2nc3c([nH]c4ccccc43)c(=O)n2-c2cccc(C(F)(F)F)c2)no1	NadD block 44 | NadD inh conf inactive
O=C(CNc1cccc2ccccc12)N/N=C/C(Br)=C/c1ccccc1	NadD block 45.2 | NadD inh conf inactive
COc1ccccc1-n1c(SCc2cc(=O)oc3cc(O)ccc23)nc2ccccc2c1=O	NadD block 32 | NadD inh conf 58
CC1(C)CC(=O)C(CS(=O)(=O)c2ccccc2)=C(O)C1	none
COc1ccccc1C=NN1C(=O)CSC1=S	none
CN=CC1=C(O)c2ccccc2C1=O	none
CNc1ccc(Br)cc(C(=O)/C=C/c2cccc(Cl)c2Cl)c1=O	NadD block 49 | NadD inh conf inactive
O=C(c1ccc(OCCN2CCCCC2)cc1)c1c(-c2ccc(O)cc2)sc2cc(O)ccc12	NadD block 33.0 | NadD inh conf inactive
CCOC(=O)N/N=C\c1ccc(-c2cc(Cl)ccc2Cl)o1	none
CCOC(=O)N1CCN(S(=O)(=O)c2cccc3nsnc23)CC1	none
COc1ccc(C(=O)N2CCC(n3nccc3NC(=O)C3CC3)CC2)c(OC)c1OC	none
O=C(/C=C/c1ccco1)Oc1cc(Br)cc(/C=N/NC(=O)c2ccccc2O)c1	NadD block 37.8 | NadD inh conf inactive
CCOc1ccccc1N1CC(C(=O)N(CC)CC(=O)Nc2ccc3c(c2)OCCO3)CC1=O (stereo unspecified)	none
Cn1cnc(C(=O)NCc2ccc(CNC(=O)OC(C)(C)C)cc2)c1C(=O)NCc1ccc(CNC(=O)OC(C)(C)C)cc1	NadD block 33 | NadD inh conf inactive
Cc1ccc(-c2nsc3c(N4CCC(C(N)=O)CC4)ncnc23)cc1	NadD block 31 | NadD inh conf inactive
O=C(NCC1CCCO1)C1CCN(S(=O)(=O)c2ccc(Br)cc2)CC1 (stereo unspecified)	none
COc1cc2c(cc1[N+](=O)[O-])-c1ccc([N+](=O)[O-])cc1C2=NNC(N)=S	NadD block 48.2 (no result: Scp1 inh) | NadD inh conf inactive
CCOc1ccc(C2C(C(=O)Nc3ccccc3)=C(C)N=c3s/c(=C/c4cccc(OCC(=O)O)c4)c(=O)n32)cc1 (stereo unspecified)	NadD block 33 | NadD inh conf inactive
COc1cc(C2NC(=O)NC(C)=C2C(=O)NCc2ccccc2)c(Cl)cc1O (stereo unspecified)	none
COc1ccc(C(=O)NC(=S)Nc2nc(-c3ccc(OC)c(Br)c3)cs2)cc1Br	NadD block 33 | NadD inh conf inactive
O=C(c1cc2nc(-c3ccccc3)cc(C(F)(F)F)n2n1)N1CCOCC1	none
N#C/C(=C\Nc1ccc2cn[nH]c2c1)c1nc(-c2ccccc2)cs1	NadD block 34.8 | NadD inh conf inactive
COc1ccc(-c2csc(NC(=S)NC(=O)c3ccccc3)n2)cc1Br	none
OCCN(CCO)c1nc(-c2ccccc2)nc2c1oc1ccccc12	none
Cc1cc(C)c(C)c(S(=O)(=O)N[C@@H](C)C(=O)OCC(N)=O)c1C	none
CCN1/C(=C/C=C/C=C/C=C/c2sc3ccccc3[n+]2CC)Sc2ccccc21	NadD block 40, DNMT1 block 81 | NadD inh conf 79
O=C(CC1OC(=O)c2ccccc21)Nc1ccccc1N1CCOCC1 (stereo unspecified)	none
CCOC(=O)c1cc2c(=Cc3ccc(N(C)C)cc3)c3ccccc3n2[n+]1C	none
O=C(Nc1nccs1)C1CC(=O)N(c2ccc(F)cc2)C1 (stereo unspecified)	none
O=[N+]([O-])c1ccc(/C=N/n2c(-c3ccccc3)n[nH]c2=S)cc1	none
CN(Cc1cnccn1)C(=O)C1CCC(=O)N(CCc2ccc(Cl)cc2)C1 (stereo unspecified)	none
O=C(CNc1cccc2ccccc12)N/N=C/c1ccc(OC(=O)/C=C/c2ccco2)cc1	NadD block 39.5 | NadD inh conf inactive
N#C/C(=C/c1ccc(F)cc1)c1nnc(NC(=O)c2ccccc2)s1	NadD block 36 | NadD inh conf inactive
Cn1cnnc1SCC(=O)Nc1c(F)cc(F)cc1Br	none
CCCOc1ccc(C(=O)NC(=S)N2CCN(c3cc4c(cc3F)c(=O)c(C(=O)O)cn4CC)CC2)cc1	none
NC(=S)N/N=C/c1ccc(-c2ccc([N+](=O)[O-])cc2)o1	NadD block 33 | NadD inh conf inactive
N=c1c(S(=O)(=O)c2ccc(Br)cc2)cc2c(=O)n3ccccc3nc2n1Cc1ccccc1	NadD block 32 | NadD inh conf inactive
COc1ccc(C2OC(=O)Cc3cc(OC)c(OC)cc32)cc1 (stereo unspecified)	none
Cc1cc(NS(=O)(=O)c2ccc(NC(=O)c3cc4c(=O)n5ccccc5nc4s3)cc2)nc(C)n1	NadD block 31 | NadD inh conf inactive
Oc1c(Cl)cc(Cl)c2cccnc12	none
CCc1nnc(NC(=O)CSc2nnc(-c3c[nH]c4ccccc34)n2C)s1	none
O=C(CSc1nnc(Nc2ccccc2F)s1)NC1CCS(=O)(=O)C1 (stereo unspecified)	none
C[C@]12C=CC(=O)C=C1CC[C@@H]1C2=CC[C@]2(C)[C@@H](C(=O)CN3CCN(c4cc(N5CCCC5)nc(N5CCCC5)n4)CC3)CC[C@@H]12	NadD block 32.9, DNMT1 block 60.6 | NadD inh conf inactive
NC(=O)[C@H]1CC2(CC(c3cccc(NC(=O)COc4ccc(Cl)cc4)c3)=NO2)CN1C(=O)c1ccccc1C(=O)c1ccccc1 (stereo partly specified)	NadD block 31 | NadD inh conf inactive
